Results published in ChEMBL document CHEMBL1137101, “3-Hydroxy-4-arylsulfonyltetrahydropyranyl-3-hydroxamic acids are novel inhibitors of MMP-13 and aggrecanase” (Bioorg Med Chem Lett, 2004).

Tests used:
[1] = target: T1, A disintegrin and metalloproteinase with thrombospondin motifs 4 (Homo sapiens, UniProt O75173); assay: Inhibitory concentration against aggrecanase
T1 sequence (O75173 whole entry): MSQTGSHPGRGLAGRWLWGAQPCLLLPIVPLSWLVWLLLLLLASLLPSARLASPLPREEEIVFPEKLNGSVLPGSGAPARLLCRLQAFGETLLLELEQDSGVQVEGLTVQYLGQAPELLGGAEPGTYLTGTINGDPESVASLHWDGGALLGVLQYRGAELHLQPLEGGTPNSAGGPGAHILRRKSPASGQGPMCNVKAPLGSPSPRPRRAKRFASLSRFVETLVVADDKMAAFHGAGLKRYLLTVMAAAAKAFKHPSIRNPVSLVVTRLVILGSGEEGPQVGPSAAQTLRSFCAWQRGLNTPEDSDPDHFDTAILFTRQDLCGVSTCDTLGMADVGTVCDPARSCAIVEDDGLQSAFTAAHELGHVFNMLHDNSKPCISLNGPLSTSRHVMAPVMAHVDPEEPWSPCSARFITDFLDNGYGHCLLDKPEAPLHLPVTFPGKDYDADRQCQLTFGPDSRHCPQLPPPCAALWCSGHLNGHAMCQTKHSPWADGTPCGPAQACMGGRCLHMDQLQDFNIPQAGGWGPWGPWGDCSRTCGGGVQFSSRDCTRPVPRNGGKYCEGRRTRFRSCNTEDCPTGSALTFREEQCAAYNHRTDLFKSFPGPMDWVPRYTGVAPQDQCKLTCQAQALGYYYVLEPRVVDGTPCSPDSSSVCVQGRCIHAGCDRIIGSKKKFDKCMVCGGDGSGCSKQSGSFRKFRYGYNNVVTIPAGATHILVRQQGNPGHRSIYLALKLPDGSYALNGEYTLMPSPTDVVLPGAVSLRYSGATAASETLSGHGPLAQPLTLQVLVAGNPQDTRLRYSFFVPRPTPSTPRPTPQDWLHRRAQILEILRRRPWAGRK
How it was run: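 Cell-based assay in porcine chondrocytes. Aggrecan GAG chains labelled by culture with ³⁵S sulfate, then unincorporated label washed out. Aggrecan degradation stimulated with IL-1a (5ng/mL).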

[2] = target: T2, Interstitial collagenase (Homo sapiens, UniProt P03956); assay: Inhibitory concentration against matrix metalloprotease 1
T2 sequence (P03956 whole entry): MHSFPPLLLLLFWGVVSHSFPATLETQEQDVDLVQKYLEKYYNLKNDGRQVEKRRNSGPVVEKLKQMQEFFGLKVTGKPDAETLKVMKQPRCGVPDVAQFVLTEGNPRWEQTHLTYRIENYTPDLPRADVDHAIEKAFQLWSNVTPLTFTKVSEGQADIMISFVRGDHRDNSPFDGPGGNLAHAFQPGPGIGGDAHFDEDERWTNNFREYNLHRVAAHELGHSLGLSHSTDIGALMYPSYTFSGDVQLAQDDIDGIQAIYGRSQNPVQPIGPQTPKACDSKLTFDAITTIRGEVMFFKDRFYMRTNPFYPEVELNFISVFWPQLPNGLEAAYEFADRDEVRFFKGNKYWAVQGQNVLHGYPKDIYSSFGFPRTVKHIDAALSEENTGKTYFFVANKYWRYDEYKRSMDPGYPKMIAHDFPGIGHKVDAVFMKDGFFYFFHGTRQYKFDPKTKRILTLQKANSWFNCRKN

[3] = target: Collagenase 3 (Homo sapiens, UniProt P45452); assay: Inhibitory concentration against matrix metalloprotease 13
[4] = Inhibition of TNF alpha converting enzyme (TACE, ADAM17)
[5] = target: Stromelysin-1 (Homo sapiens, UniProt P08254); assay: Inhibition of matrix metalloprotease 3
Stromelysin-1, sequence (P08254 whole entry): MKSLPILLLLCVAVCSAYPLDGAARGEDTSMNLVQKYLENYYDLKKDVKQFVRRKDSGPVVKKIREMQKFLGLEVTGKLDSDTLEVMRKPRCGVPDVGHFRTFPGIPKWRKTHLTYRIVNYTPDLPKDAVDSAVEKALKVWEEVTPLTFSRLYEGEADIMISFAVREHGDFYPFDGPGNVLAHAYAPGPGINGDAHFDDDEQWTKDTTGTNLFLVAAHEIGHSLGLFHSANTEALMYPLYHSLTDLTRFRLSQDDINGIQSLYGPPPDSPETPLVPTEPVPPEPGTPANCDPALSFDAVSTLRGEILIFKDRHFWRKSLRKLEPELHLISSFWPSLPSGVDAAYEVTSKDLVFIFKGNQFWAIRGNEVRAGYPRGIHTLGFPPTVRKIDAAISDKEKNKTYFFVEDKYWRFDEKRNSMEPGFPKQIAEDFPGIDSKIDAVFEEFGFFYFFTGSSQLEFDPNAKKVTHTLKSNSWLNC

[6] = target: Matrix metalloproteinase-9 (Homo sapiens, UniProt P14780); assay: Inhibition of matrix metalloprotease 9
Matrix metalloproteinase-9, sequence (P14780 whole entry): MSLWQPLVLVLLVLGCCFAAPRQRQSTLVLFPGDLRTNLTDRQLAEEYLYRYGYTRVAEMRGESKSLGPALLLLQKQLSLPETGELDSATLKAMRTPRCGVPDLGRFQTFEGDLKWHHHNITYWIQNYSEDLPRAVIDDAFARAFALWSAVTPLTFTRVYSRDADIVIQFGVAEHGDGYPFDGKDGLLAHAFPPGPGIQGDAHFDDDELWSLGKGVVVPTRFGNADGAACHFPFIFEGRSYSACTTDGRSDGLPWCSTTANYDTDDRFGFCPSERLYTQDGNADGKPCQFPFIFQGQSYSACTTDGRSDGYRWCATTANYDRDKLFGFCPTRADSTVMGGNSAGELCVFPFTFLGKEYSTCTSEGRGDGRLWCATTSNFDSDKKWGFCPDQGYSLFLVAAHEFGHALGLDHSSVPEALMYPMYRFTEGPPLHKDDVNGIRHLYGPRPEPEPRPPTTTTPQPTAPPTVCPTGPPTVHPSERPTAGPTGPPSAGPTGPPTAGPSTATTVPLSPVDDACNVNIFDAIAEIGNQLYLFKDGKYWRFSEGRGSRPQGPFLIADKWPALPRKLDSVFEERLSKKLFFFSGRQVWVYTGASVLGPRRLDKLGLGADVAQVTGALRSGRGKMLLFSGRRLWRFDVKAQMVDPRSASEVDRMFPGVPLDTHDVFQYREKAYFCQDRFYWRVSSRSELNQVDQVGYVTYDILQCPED

[7] = target: Macrophage metalloelastase (Homo sapiens, UniProt P39900); assay: Inhibition of matrix metalloprotease 12
Macrophage metalloelastase, sequence (P39900 whole entry): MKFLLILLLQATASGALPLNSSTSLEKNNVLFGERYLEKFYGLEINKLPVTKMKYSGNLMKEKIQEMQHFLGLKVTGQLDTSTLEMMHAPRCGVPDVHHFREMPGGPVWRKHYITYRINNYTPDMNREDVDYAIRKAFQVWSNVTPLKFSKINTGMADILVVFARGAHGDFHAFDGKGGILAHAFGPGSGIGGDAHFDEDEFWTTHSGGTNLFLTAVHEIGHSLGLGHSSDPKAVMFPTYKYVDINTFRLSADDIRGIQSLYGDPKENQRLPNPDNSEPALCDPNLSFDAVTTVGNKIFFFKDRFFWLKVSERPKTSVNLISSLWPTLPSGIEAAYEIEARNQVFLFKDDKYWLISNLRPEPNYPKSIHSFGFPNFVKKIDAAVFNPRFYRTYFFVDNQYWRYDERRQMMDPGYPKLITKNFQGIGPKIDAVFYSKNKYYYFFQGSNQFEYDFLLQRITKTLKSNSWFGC

[8] = target: Matrix metalloproteinase-14 (Homo sapiens, UniProt P50281); assay: Inhibition of matrix metalloprotease 14
[9] = Half life in rat; type: ADME, organism-based; conditions: in vivo
How it was run: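 Rat PK after IV bolus of 5mg/kg in glycerol formal. Blood drawn from the jugular vein at 5, 15, 30 min and 1, 2, 4, 6, 8, 24 h. Plasma diluted with an equal volume of water, extracted with MTBE, drug measured by LC–MS/MS. Parameters from noncompartmental analysis.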

[10] = Oral bioavailability in rat; type: ADME, organism-based; conditions: in vivo
How it was run: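 Oral dose given to rat as a suspension in 0.5% aqueous methylcellulose.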

| IC50 [1] [µM] | IC50 [2] [µM] | IC50 [3] [µM] | SMILES | also measured |
| --- | --- | --- | --- | --- |
| 0.22 | > 30 | 0.028 | O=C(NO)[C@@]1(O)COCC[C@H]1S(=O)(=O)c1ccc(OCc2ccccc2C(F)(F)F)cc1 | – |
| 0.026 | > 30 | 0.3 | Cc1ccc(C)c(COc2ccc(S(=O)(=O)[C@@H]3CCOC[C@]3(O)C(=O)NO)cc2)c1 | – |
| 0.1 | – | 0.046 | CO[C@]1(C(=O)NO)COCC[C@H]1S(=O)(=O)c1ccc(OCc2ccc(Cl)cc2Cl)cc1 | – |
| 0.14 | 13 | 0.015 | O=C(NO)[C@@]1(O)COCC[C@H]1S(=O)(=O)c1ccc(OCc2cccc(Cl)c2Cl)cc1 | – |
| 0.055 | 12 | 0.021 | Cc1ccccc1COc1ccc(S(=O)(=O)[C@@H]2CCOC[C@]2(O)C(=O)NO)cc1 | – |
| 0.1 | – | 0.038 | CO[C@]1(C(=O)NO)COCC[C@H]1S(=O)(=O)c1ccc(OCc2ccccc2Cl)cc1 | – |
| 0.04 | 2.8 | 0.0027 | O=C(NO)[C@@]1(O)COCC[C@H]1S(=O)(=O)c1ccc(OCc2ccccc2Cl)cc1 | – |
| > 1 | 7.9 | 0.0024 | O=C(NO)[C@@]1(O)COCC[C@H]1S(=O)(=O)c1ccc(OCc2cccc(Cl)c2)cc1 | – |
| > 1 | > 30 | > 0.3 | O=C(NO)[C@@]1(O)COCC[C@H]1S(=O)(=O)c1ccc(OCc2c(Cl)cccc2Cl)cc1 | – |
| 0.37 | 19 | 0.017 | Cc1ccc(COc2ccc(S(=O)(=O)[C@@H]3CCOC[C@]3(O)C(=O)NO)cc2)c(C)c1 | – |
| > 1 | 22 | 0.005 | Cc1cccc(COc2ccc(S(=O)(=O)[C@@H]3CCOC[C@]3(O)C(=O)NO)cc2)c1 | – |
| > 1 | < 0.03 | 0.00043 | Cc1cccc(-c2ccc(S(=O)(=O)[C@@H]3CCOC[C@]3(O)C(=O)NO)cc2)c1 | – |
| – | – | 0.012 | O=C(NO)[C@H]1C[C@@H](O)CCN1S(=O)(=O)c1ccc(OCc2ccccc2Cl)cc1 | IC50 [4]: 0.036 µM |
| > 1 | > 30 | > 0.3 | Cc1cccc(C)c1COc1ccc(S(=O)(=O)[C@@H]2CCOC[C@]2(O)C(=O)NO)cc1 | – |
| > 1 | 5.4 | 0.0013 | Cc1ccc(COc2ccc(S(=O)(=O)[C@@H]3CCOC[C@]3(O)C(=O)NO)cc2)cc1 | – |
| 0.087 | 27 | 0.013 | O=C(NO)[C@@]1(O)COCC[C@H]1S(=O)(=O)c1ccc(OCc2cc(Cl)ccc2Cl)cc1 | – |
| > 1 | 0.27 | 0.0011 | Cc1cccc(Oc2ccc(S(=O)(=O)[C@@H]3CCOC[C@]3(O)C(=O)NO)cc2)c1 | – |
| > 1 | 10 | 0.14 | Cc1ccccc1-c1ccc(S(=O)(=O)[C@@H]2CCOC[C@]2(O)C(=O)NO)cc1 | – |
| 0.0081 | 0.92 | 0.00095 | O=C(NO)[C@@]1(O)COCC[C@H]1S(=O)(=O)c1ccc(OCc2ccc(Cl)cc2Cl)cc1 | IC50 [5]: 0.055 µM; IC50 [6]: 0.0053 µM; IC50 [7]: 0.00095 µM; IC50 [8]: 0.15 µM; half-life [9]: 5 h; bioavailability [10]: 7% |
| > 1 | 4.7 | 0.0098 | Cc1ccccc1Oc1ccc(S(=O)(=O)[C@@H]2CCOC[C@]2(O)C(=O)NO)cc1 | – |

| SMILES | IC50 [1] [µM] | IC50 [2] [µM] | IC50 [3] [µM] | also measured |
| --- | --- | --- | --- | --- |
| O=C(NO)[C@@]1(O)COCC[C@H]1S(=O)(=O)c1ccc(OCc2ccc(Cl)cc2)cc1 | 0.33 | 1.4 | 0.00088 | – |
| Cc1ccc(Oc2ccc(S(=O)(=O)[C@@H]3CCOC[C@]3(O)C(=O)NO)cc2)cc1 | > 1 | 0.12 | 0.001 | – |
| Cc1ccc(-c2ccc(S(=O)(=O)[C@@H]3CCOC[C@]3(O)C(=O)NO)cc2)cc1 | > 1 | < 0.03 | 0.00039 | – |
